Columns and labels:
Cytochrome P450 2C9 = Cytochrome P450 2C9 (Homo sapiens, UniProt P11712); experiment: Inhibition of CYP2C9 in human liver microsomes assessed as reduction in diclofenac 4-hydroxylation at 1 to 25 uM by UPLC-MS/MS analysis; format: ADME
[1] = Protein binding in rat plasma at 1 uM by LC-MS/MS analysis; format: ADME, cell-free; details: read-out: PPB
[2] = Oral bioavailability in Beagle dog at 1 mg/kg administered via gavage; format: ADME, organism-based, Canis lupus familiaris; details: in vivo
Cytochrome P450 3A4 = Cytochrome P450 3A4 (Homo sapiens, UniProt P08684); experiment: Inhibition of CYP3A4 in human liver microsomes assessed as reduction in testosterone 6beta-hydroxylation at 1 to 25 uM by UPLC-MS/MS analysis; format: ADME
Sequence of Cytochrome P450 3A4 (P08684 whole entry): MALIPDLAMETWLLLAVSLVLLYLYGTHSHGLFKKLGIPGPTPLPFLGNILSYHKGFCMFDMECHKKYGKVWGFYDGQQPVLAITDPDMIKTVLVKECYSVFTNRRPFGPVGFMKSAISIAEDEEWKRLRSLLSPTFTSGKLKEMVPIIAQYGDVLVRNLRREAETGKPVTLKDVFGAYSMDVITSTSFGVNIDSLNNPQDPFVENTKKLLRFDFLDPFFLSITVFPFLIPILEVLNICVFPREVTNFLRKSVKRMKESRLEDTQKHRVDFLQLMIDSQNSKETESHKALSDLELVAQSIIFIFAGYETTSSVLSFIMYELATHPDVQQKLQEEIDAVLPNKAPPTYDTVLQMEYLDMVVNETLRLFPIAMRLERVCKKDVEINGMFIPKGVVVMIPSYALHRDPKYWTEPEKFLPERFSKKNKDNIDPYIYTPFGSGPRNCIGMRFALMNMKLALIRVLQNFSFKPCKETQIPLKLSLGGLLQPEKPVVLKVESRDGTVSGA

[3] = AUC in Wistar rat at 1 mg/kg, iv; format: ADME, organism-based; details: in vivo
Procedure, shortened: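 Wistar rats received a single 1 mg/kg intravenous dose. Plasma samples were collected and AUC was calculated from them, along with half-life, clearance and steady-state volume of distribution. Values are means of two animals (n=2).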

[4] = molecular target: PI3-kinase p110-alpha/p85-alpha (Homo sapiens, UniProt P42336); experiment: Inhibition of full length recombinant human N-terminal His6-tagged PI3K p110alpha/human p85alpha expressed in baculovirus infected Sf21 insect cells using PIP2 as substrate preincubated for 30 mins followed by substrate addition by HTRF assay
Sequence of PI3-kinase p110-alpha/p85-alpha (P27986 whole entry, canonical isoform): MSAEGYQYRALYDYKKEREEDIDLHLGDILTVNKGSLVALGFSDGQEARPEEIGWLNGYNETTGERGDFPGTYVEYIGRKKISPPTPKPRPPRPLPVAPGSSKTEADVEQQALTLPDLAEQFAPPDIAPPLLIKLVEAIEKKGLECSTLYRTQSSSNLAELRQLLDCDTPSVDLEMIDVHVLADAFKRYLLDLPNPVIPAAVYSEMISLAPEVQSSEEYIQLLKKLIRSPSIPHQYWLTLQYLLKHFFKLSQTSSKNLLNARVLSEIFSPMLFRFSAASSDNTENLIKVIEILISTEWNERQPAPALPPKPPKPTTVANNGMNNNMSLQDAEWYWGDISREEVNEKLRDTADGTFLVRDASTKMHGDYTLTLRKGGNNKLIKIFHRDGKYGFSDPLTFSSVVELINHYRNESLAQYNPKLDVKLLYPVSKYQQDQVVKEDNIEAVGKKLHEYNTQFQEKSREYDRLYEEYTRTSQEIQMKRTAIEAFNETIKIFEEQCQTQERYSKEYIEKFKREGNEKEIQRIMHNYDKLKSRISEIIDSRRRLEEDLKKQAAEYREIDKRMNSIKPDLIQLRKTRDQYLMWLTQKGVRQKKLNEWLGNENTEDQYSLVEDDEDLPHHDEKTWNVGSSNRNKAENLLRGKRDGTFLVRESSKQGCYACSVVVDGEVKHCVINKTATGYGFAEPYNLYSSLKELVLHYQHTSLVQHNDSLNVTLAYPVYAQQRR
Sequence of PI3-kinase p110-alpha/p85-alpha (P42336 whole entry, canonical isoform): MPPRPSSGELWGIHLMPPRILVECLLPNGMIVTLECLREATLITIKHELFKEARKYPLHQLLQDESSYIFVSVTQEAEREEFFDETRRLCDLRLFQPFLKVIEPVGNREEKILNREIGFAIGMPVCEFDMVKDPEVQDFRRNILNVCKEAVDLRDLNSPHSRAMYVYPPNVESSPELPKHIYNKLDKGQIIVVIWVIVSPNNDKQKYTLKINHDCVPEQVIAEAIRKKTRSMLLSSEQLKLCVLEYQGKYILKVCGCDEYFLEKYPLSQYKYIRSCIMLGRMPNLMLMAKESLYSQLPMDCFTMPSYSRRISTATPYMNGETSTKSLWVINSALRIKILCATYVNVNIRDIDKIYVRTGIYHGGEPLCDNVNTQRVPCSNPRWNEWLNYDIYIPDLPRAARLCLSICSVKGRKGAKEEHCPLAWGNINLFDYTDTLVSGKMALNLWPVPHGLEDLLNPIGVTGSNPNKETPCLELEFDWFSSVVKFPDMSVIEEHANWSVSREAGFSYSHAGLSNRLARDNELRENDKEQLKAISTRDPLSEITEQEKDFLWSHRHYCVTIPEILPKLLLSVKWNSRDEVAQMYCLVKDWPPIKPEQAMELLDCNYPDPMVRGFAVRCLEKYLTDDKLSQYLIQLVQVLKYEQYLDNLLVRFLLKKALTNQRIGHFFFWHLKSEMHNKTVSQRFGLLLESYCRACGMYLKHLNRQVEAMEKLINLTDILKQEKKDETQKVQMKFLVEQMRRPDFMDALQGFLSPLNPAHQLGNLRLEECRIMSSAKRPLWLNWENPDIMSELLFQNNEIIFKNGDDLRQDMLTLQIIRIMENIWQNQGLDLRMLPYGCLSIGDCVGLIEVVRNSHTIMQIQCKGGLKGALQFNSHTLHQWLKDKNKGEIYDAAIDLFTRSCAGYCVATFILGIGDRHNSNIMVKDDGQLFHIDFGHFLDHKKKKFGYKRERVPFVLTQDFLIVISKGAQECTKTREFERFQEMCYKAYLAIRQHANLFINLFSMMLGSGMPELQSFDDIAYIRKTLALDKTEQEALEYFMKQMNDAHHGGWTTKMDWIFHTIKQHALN
Procedure, shortened: (§1)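 Recombinant human class I PI3K isoform, HTRF readout. ATP held at the Km of the enzyme. Compound preincubated with enzyme for 30 min. PIP3 product detected by its displacement of biotin-PIP3 from an energy-transfer complex.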

[5] = Clearance in Wistar rat at 1 mg/kg, iv; details: in vivo
Cytochrome P450 2C19 = Cytochrome P450 2C19 (Homo sapiens, UniProt P33261); experiment: Inhibition of CYP2C19 in human liver microsomes assessed as reduction in S-mephenytoin-4-hydroxylation at 1 to 25 uM by UPLC-MS/MS analysis; format: ADME
Sequence of Cytochrome P450 2C19 (P33261 whole entry): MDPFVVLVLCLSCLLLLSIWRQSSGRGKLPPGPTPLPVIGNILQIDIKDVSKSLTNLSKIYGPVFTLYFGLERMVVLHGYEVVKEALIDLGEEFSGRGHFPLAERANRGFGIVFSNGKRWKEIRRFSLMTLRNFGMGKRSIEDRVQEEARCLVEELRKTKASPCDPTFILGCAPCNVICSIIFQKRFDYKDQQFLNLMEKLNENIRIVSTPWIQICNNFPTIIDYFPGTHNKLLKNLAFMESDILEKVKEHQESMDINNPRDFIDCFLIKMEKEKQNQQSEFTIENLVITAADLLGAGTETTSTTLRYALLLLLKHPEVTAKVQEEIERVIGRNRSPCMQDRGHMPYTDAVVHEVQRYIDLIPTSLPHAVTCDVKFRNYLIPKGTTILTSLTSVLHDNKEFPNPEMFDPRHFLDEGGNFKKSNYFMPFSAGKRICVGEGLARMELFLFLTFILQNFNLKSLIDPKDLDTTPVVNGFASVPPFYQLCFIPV

[6] = Stability in human plasma at 5 uM up to 24 hrs by UPLC-MS/MS analysis; format: ADME, cell-free; details: read-out: Stability
Procedure, shortened: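 Compound incubated at 2 µg/ml in plasma (sodium heparin anticoagulant) at 37 °C for 24 h; percent remaining reported.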

[7] = Half life in Wistar rat at 1 mg/kg, iv; format: ADME, organism-based; details: in vivo
[8] = Apparent permeability of compound at 20 uM after 5 hrs by PAMPA; format: ADME
[9] = Protein binding in human plasma at 1 uM by LC-MS/MS analysis; format: ADME, cell-free; details: read-out: PPB
Procedure, shortened: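 Binding measured by equilibrium dialysis at 37 °C, compound at 1 µM in human plasma; percent bound reported as mean.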

Rattus norvegicus [10] = experiment: Anti-inflammatory activity in Brown Norway rat assessed as reduction in OVA-induced eosinophil infilteration to bronchoalveolar lavage administered orally bid 1 hr prior to OVA challenge on day 14 and 6 hrs post OVA challenge on day 21 measured 24 hrs post last OVA challenge by microscopic method; format: functional; details: for ED50: po, read-out: ID50 (the source's name)
[11] = Apparent volume of distribution in Wistar rat at 1 mg/kg, iv; format: ADME, organism-based; details: in vivo, read-out: Vz
[12] = Protein binding in mouse plasma at 1uM by LC-MS/MS analysis; format: ADME, cell-free; details: read-out: PPB
[13] = Clearance in Beagle dog at 1 mg/kg, iv through bolus administration; details: in vivo
Cytochrome P450 2D6 = Cytochrome P450 2D6 (Homo sapiens, UniProt P10635); experiment: Inhibition of CYP2D6 in human liver microsomes assessed as reduction in dextromethorphan O-demethylation at 1 to 25 uM by UPLC-MS/MS analysis; format: ADME
Sequence of Cytochrome P450 2D6 (P10635 whole entry): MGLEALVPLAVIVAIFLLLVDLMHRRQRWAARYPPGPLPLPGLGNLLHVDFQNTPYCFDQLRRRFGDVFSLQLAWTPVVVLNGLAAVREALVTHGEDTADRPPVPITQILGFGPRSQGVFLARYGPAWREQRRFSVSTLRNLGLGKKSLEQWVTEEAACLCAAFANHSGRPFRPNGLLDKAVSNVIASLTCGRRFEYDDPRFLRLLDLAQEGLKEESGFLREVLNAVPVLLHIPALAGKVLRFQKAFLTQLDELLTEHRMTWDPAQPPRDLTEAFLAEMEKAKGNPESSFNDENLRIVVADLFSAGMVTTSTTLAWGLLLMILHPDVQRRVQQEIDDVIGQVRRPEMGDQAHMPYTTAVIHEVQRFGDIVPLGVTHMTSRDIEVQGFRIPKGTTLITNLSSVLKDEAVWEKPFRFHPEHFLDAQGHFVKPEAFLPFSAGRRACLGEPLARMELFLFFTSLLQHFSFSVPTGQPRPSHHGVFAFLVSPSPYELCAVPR

Rattus norvegicus [14] = experiment: In vivo inhibition of PI3Kdelta in Wistar rat assessed as reduction in ConA-induced increase in plasma IL2 production administered through oral gavage 1 hr prior to ConA measured 90 mins post ConA challenge by ELISA; format: functional; details: read-out: ID50 (the source's name)
[15] = Protein binding in dog plasma at 1 uM by LC-MS/MS analysis; format: ADME, cell-free, Canis lupus familiaris; details: read-out: PPB
[16] = Half life in Beagle dog at 1 mg/kg, iv through bolus administration; format: ADME, organism-based, Canis lupus familiaris; details: in vivo
[17] = Drug metabolism in human liver microsomes assessed as disappearance of parent compound at 5 uM after 30 mins in presence of NADPH by UPLC-MS/MS analysis
PI3K p110 beta/p85 alpha = PI3K p110 beta/p85 alpha (Homo sapiens, UniProt P42338); experiment: Inhibition of full length recombinant human N-terminal […]-tagged PI3K p110beta/full length human p85alpha expressed in baculovirus infected Sf21 insect cells using PIP2 as substrate preincubated for 30 mins followed by substrate addition by HTRF assay; procedure, shortened: as §1
Sequence of PI3K p110 beta/p85 alpha (P27986 whole entry): as the sequence (P27986 whole entry, canonical isoform) above
Sequence of PI3K p110 beta/p85 alpha (P42338 whole entry): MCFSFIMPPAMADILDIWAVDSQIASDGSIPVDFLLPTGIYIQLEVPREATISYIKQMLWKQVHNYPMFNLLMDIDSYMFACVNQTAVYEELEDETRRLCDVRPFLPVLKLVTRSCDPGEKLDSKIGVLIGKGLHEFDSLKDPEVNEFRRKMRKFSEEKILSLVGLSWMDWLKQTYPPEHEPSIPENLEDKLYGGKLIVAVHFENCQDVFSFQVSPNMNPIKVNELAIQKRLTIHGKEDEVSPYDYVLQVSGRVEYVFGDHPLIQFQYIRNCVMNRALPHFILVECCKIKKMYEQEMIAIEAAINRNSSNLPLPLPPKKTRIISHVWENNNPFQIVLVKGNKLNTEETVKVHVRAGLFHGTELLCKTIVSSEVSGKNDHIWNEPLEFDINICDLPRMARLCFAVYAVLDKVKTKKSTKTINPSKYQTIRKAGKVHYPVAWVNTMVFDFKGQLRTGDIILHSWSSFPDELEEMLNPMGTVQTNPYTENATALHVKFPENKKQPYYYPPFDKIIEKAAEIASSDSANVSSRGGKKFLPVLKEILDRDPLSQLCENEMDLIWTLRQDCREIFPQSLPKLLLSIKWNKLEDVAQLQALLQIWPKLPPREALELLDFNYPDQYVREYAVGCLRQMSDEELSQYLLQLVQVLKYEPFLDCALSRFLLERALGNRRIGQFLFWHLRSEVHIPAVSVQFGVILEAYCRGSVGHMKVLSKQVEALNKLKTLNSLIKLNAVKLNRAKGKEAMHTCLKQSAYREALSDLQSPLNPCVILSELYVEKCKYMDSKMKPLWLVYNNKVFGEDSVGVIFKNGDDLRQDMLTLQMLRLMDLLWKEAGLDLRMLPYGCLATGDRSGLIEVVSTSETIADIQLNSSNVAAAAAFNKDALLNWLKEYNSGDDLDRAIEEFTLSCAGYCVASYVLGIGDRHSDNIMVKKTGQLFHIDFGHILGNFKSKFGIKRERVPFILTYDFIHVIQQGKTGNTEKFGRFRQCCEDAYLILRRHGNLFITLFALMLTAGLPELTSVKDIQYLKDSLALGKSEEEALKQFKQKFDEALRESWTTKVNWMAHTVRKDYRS

[18] = Oral bioavailability in Wistar rat at 1 mg/kg administered via gavage; format: ADME, organism-based; details: in vivo
[19] = AUC in Beagle dog at 1 mg/kg, iv through bolus administration; format: ADME, organism-based, Canis lupus familiaris; details: in vivo
[20] = Drug metabolism in rat liver microsomes assessed as disappearance of parent compound at 5 uM after 30 mins in presence of NADPH by UPLC-MS/MS analysis
[21] = molecular target: PI3-kinase p110-delta/p85-alpha (Homo sapiens, UniProt O00329); experiment: Inhibition of full length recombinant human N-terminal His6-tagged PI3K p110delta/human p85alpha expressed in baculovirus infected sf21 cells using PIP2 as substrate preincubated for 30 mins followed by substrate addition by HTRF assay
Sequence of PI3-kinase p110-delta/p85-alpha (P27986 whole entry, one chain of several): as the sequence (P27986 whole entry, canonical isoform) above

Cytochrome P450 1A2 = molecular target: T1, Cytochrome P450 1A2 (Homo sapiens, UniProt P05177); experiment: Inhibition of CYP1A2 in human liver microsomes assessed as reduction in Ethoxyresorufin O-deethylation at 1 to 25 uM by UPLC-MS/MS analysis; format: ADME
T1 sequence (P05177 whole entry): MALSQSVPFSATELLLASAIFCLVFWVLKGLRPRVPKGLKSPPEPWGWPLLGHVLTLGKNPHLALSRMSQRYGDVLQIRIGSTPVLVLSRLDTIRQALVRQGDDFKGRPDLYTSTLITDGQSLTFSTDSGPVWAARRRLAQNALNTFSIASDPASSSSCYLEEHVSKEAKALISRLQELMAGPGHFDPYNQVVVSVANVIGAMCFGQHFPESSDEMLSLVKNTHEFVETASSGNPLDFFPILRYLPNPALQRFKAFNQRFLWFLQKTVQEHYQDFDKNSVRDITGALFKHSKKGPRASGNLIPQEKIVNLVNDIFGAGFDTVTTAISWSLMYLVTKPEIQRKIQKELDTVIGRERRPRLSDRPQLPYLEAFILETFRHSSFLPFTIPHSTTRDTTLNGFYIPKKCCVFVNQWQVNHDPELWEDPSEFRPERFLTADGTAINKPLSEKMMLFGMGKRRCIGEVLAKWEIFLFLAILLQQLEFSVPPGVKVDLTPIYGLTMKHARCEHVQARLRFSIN

[22] = Apparent volume of distribution in Beagle dog at 1 mg/kg, iv through bolus administration; format: ADME, organism-based, Canis lupus familiaris; details: in vivo, read-out: Vz
[23] = molecular target: T2, Phosphatidylinositol 4,5-bisphosphate 3-kinase catalytic subunit delta isoform (Homo sapiens, UniProt O00329); experiment: Inhibition of PI3Kdelta in human THP1 cells assessed as reduction in MCSF-stimulated akt phosphorylation at Thr308 preincubated for 30 mins followed by MCSF stimulation for 3 mins by ELISA; format: cell-based, THP-1
T2 sequence (O00329 whole entry): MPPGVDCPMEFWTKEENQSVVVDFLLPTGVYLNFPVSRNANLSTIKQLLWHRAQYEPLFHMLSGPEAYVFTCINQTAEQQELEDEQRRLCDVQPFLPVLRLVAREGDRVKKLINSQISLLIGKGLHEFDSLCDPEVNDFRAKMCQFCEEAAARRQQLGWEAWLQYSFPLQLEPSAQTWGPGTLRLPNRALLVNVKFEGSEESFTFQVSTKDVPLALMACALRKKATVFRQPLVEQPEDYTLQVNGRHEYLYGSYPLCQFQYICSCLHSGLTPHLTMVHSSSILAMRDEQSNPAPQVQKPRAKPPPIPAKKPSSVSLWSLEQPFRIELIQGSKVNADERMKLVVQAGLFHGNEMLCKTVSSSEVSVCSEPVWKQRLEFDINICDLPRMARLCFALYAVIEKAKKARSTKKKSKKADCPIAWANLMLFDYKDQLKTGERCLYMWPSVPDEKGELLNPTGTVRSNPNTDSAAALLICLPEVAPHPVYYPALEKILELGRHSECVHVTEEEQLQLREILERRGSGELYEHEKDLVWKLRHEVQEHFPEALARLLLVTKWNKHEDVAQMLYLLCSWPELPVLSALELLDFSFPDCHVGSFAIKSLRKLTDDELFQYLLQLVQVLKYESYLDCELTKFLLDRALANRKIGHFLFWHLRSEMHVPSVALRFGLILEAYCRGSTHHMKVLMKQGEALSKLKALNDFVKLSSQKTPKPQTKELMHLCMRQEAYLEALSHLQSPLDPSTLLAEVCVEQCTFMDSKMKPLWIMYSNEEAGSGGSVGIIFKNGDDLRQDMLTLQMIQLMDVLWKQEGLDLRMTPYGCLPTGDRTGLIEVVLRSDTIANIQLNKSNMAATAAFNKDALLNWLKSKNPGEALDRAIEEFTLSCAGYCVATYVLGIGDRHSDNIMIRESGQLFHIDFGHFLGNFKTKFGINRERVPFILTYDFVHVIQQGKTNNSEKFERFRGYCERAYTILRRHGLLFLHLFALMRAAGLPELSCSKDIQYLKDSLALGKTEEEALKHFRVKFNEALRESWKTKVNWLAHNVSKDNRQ
Procedure, shortened: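 THP-1 cells exposed to compound for 30 min, then stimulated with MCSF at EC80 for 3 min; lysates assayed by ELISA for pAkt (Thr308).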

[24] = Volume of distribution at steady state in Wistar rat at 1 mg/kg, iv; format: ADME, organism-based; details: in vivo, read-out: Vdss

Sequence of Cytochrome P450 2C9 (P11712 whole entry): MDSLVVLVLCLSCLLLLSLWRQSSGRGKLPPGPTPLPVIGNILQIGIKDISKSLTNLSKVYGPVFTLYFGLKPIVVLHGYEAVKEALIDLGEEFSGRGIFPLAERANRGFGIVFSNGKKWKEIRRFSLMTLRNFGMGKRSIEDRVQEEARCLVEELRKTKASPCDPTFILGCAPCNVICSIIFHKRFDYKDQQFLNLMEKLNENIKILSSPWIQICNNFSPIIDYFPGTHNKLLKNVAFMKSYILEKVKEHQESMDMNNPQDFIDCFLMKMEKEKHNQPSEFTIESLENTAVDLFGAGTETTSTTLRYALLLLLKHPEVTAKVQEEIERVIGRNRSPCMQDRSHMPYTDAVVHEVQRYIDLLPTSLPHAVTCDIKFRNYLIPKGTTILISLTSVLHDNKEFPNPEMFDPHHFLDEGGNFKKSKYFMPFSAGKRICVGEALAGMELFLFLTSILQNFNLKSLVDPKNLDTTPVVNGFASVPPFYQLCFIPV

| SMILES | AUC [3] [ng·h/mL] | clearance [5] [mL/min/kg] | half-life [7] [h] | Vd [11] [L/kg] | half-life [16] [h] | metabolised at 0.5 h, 5 µM [17] [%] | bioavailability [18] [%] | AUC [19] [ng·h/mL] | metabolised at 0.5 h, 5 µM [20] [%] | IC50 [21] [µM] | Vd [22] [L/kg] | IC50 [23] [µM] | further results |
| --- | --- | --- | --- | --- | --- | --- | --- | --- | --- | --- | --- | --- | --- |
| CC[C@H](Nc1ncnc2[nH]cnc12)c1nc2cccc(F)c2c(=O)n1-c1ccccc1 [IDELALISIB] | 512 | – | 0.8 | 2.2 | 1.6 | – | 68 | 924 | – | – | 2.5 | – | ED50 (Rattus norvegicus [10]): 15 mg/kg; ED50 (Rattus norvegicus [14]): 1.6 mg/kg |
| C[C@H](Nc1nc(N)nc2[nH]cnc12)c1nn2cccc2c(=O)n1-c1ccccc1 | – | – | – | – | – | 26 | – | – | 30 | 0.0031 | – | 0.0065 | – |
| C[C@H](Nc1ncnc(N)c1C#N)c1nn2cccc2c(=O)n1-c1ccccc1 | 386 | 43.5 | 0.9 | – | – | 24 | – | – | 15 | – | – | – | Vd [24]: 1.9 L/kg |
| C[C@H](Nc1ncnc2[nH]ccc12)c1nn2cccc2c(=O)n1-c1ccccc1 | – | – | – | – | – | 49 | – | – | 44 | 0.052 | – | 0.15 | – |
| N#Cc1c(N)ncnc1N[C@@H](CCO)c1nn2cccc2c(=O)n1-c1ccccc1 | 450 | 36.8 | 1.1 | – | – | 7 | – | – | – | 0.0048 | – | 0.016 | Vd [24]: 1.6 L/kg |

Further lines, with some results ahead:

| AUC [3] [ng·h/mL] | clearance [5] [mL/min/kg] | half-life [7] [h] | Vd [11] [L/kg] | half-life [16] [h] | metabolised at 0.5 h, 5 µM [17] [%] | bioavailability [18] [%] | AUC [19] [ng·h/mL] | metabolised at 0.5 h, 5 µM [20] [%] | IC50 [21] [µM] | Vd [22] [L/kg] | IC50 [23] [µM] | SMILES | further results |
| --- | --- | --- | --- | --- | --- | --- | --- | --- | --- | --- | --- | --- | --- |
| 1730 | 9.6 | 3.1 | 2.6 | 10.2 | 16 | 101 | 9440 | 20 | 0.0026 | 1.2 | – | C[C@H](Nc1ncnc(N)c1C#N)c1nn2ccc(C#N)c2c(=O)n1-c1ccccc1 | IC50 (Cytochrome P450 2C9): > 25 µM; fraction unbound at 1 µM [1]: 0.35 to 0.4; bioavailability [2]: 98%; IC50 (Cytochrome P450 3A4): > 25 µM; IC50 [4]: 8.2 µM; IC50 (Cytochrome P450 2C19): > 25 µM; remaining at 24 h, 5 µM [6]: 100%; Papp at 5 h, 20 µM [8]: 2.8 ×10⁻⁶ cm/s; fraction unbound at 1 µM [9]: 0.046 to 0.05; Activity (Rattus norvegicus [10]): Dose-dependent effect; ED50 (Rattus norvegicus [10]): 0.16 mg/kg; fraction unbound at 1 µM [12]: 0.35 to 0.4; clearance [13]: 1.4 mL/min/kg; IC50 (Cytochrome P450 2D6): > 25 µM; ED50 (Rattus norvegicus [14]): 0.13 mg/kg; fraction unbound at 1 µM [15]: 0.35 to 0.4; IC50 (PI3K p110 beta/p85 alpha): 0.094 µM; IC50 (Cytochrome P450 1A2): > 25 µM |
| 2040 | 8.6 | 3.3 | 2.4 | 4.2 | 37 | 113 | 3940 | 16 | 0.003 | 1.5 | – | C[C@H](Nc1ncnc(N)c1C#N)c1nn2ccc(C(F)(F)F)c2c(=O)n1-c1ccccc1 | clearance [13]: 4.2 mL/min/kg |
| – | – | – | – | – | 80 | – | – | 44 | 0.0011 | – | 0.0016 | Cc1ccn2nc([C@H](C)Nc3ncnc(N)c3C#N)n(-c3ccccc3)c(=O)c12 | – |

From ChEMBL document CHEMBL3872285, “Discovery of a Potent, Selective, and Orally Available PI3Kδ Inhibitor for the Treatment of Inflammatory Diseases” (ACS Med Chem Lett, 2017)
